“And” between values parts separate entries of the source, which are not always exact repeats. Equal values may be shown once. Blank lines part the entries; values can stand above or below the compound they belong to.
Assays:
MRP2 = MRP2 (Homo sapiens, UniProt Q92887); assay: CDF directional; format: cell-based
MRP2 and/or MRP3 = assay: Net CDF uptake into Caco-2 grown on 24-well plates after CDFA exposure; format: cell-based, human; settings: 100 μM compound, 30 min with 5 μM CDFA, cells on plastic
[1] = tested on: esterase-mediated conversion of CDFA to CDF; assay: CDFA hydrolysis to CDF by Caco-2 cells; format: cell-based, human; settings: 100 μM compound
How it was run: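 Caco-2 cells from ATCC, used at passages 35–55, grown in DMEM with 10% FBS, 1% non-essential amino acids, 1 mM sodium pyruvate and 2 mM L-glutamine at 37°C in 5% CO2. CDFA was taken from a 5 mM stock in 1:1 DMSO:ethanol. CDF formation was expressed as specific activity per mg protein under initial-rate conditions, N = 3 per condition.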

[2] = tested on: genistein conjugative metabolism; assay: Genistein conjugative metabolism; format: in vitro ADME, human
Caco-2 [3] = assay: Lucifer yellow permeability in Caco-2; format: in vitro ADME, human; settings: control vs in the presence of 50 μM glyceollin
Caco-2 [4] = assay: Genistein conjugate metabolite excretion from Caco-2; format: in vitro ADME, human

Chain of MRP2 (Q92887 whole entry): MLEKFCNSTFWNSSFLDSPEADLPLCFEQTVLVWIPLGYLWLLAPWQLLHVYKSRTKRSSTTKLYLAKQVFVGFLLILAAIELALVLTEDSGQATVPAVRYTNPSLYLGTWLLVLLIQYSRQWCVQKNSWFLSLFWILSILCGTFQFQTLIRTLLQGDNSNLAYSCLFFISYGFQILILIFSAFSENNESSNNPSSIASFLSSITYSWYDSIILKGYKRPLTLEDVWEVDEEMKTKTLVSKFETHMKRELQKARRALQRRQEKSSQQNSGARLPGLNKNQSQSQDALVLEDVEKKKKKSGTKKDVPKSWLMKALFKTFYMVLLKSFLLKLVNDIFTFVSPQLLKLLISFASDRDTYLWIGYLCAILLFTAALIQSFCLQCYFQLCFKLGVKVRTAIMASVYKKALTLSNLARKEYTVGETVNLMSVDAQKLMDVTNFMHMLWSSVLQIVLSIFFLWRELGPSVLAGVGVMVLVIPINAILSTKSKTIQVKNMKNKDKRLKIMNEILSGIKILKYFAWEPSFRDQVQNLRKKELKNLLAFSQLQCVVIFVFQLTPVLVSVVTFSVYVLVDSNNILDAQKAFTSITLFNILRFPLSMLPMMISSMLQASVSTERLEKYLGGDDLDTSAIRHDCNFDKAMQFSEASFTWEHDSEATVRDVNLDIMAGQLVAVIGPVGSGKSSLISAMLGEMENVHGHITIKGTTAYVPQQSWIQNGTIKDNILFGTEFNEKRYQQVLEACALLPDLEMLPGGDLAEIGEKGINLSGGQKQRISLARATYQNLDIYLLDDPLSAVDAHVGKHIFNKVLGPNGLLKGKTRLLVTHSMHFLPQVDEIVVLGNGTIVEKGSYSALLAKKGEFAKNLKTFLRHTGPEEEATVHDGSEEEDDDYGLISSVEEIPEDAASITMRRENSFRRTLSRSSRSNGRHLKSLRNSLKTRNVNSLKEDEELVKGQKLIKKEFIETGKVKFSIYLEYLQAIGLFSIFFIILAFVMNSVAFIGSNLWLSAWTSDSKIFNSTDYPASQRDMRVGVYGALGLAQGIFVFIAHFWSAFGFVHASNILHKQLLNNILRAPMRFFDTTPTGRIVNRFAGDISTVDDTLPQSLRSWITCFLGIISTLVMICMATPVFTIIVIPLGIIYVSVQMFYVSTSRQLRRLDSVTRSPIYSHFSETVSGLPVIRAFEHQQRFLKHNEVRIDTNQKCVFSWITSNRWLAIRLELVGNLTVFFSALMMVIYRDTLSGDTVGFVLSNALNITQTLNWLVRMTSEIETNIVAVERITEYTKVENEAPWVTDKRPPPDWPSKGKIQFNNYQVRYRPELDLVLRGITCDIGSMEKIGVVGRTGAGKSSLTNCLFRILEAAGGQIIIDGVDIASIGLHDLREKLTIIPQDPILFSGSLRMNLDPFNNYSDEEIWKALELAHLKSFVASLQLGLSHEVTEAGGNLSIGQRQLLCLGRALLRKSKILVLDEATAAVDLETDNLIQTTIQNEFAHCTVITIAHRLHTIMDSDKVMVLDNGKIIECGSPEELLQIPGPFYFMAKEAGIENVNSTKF

CDF permeability, BA direction vs. AB direction (MRP2; control conditions, no inhibitor): 3.7 ± 0.36 fold
Compound: 5 (and 6)-Carboxy-2′,7′-dichloroflourescein [CDF]

CDF AB directional transport (MRP2; 100 μM compound vs control): statistically significant increase
CDF BA directional transport (MRP2; 100 μM compound vs control): statistically significant reduction
CDF cell concentration at the conclusion of the 2-hour incubation (MRP2; 100 μM compound, both transport directions): reduced
IC50 for reduction of CDF BA/AB permeability ratio (MRP2; 10, 30 or 100 μM compound): 22 µM
Compound: CN(C)C(=O)CCSC(SCCC(=O)O)c1cccc(/C=C/c2ccc3ccc(Cl)cc3n2)c1 (stereo not drawn) [MK-571]
CDF uptake (MRP2 and/or MRP3): significant reduction
rate of esterase-mediated conversion of CDFA to CDF [1]: did not alter
CDFA hydrolysis specific activity (initial rate) ([1]; 5 μM CDFA, control 6.0): 8.5 nM/min/mg protein

fraction of genistein metabolized to conjugates (Fm), average ([2]; control vs 30 μM glyceollin, average of two experiments): 47% ± 10.5% and 47%
Compound: O=c1c(-c2ccc(O)cc2)coc2cc(O)cc(O)c12 [genistein]

lucifer yellow permeability (Caco-2 [3]): 0.13 ± 0.035 × 10^-5 cm/s
Compound: Lucifer yellow

intracellular genistein conjugates ([2]; Caco-2): 9 ± 2.7 pmoles/filter
apical metabolite excretion rate (Caco-2 [4]): 6.5 ± 0.61 × 10^-5 nmoles/sec
Compound: glyceollin

— publication PMC4761526 (Journal of pharmaceutical sciences, 2016)
